The species entered for series [1] is Canis familiaris. The series can be described thus: Effect on transmembrane potential of dog Purkinje fibers paced at a basic cycle length of stimulation of 300 ms, repolarization time to -60 mV at 3 uM. It counts as functional. As to conditions: Canis lupus familiaris, Purkinje fiber. In short, it runs like this:
(§1)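 Purkinje fiber bundles were taken from pentobarbital-anesthetized mongrel dogs. They were superfused at 37.5-38.0 °C with Tyrode's (mM: NaCl 138, KCl 4, CaCl2 2, NaHCO3 24, MgCl2 0.5, Na2HPO4 1.8, dextrose 5) gassed with 95% O2-5% CO2, pH 7.3-7.4. Stimulation used 2.0 ms pulses at twice threshold. Fibers were equilibrated ≥1 h before drug. Action potentials were recorded at 4-6 sites and averaged per fiber.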

Series [2] is described as follows: (§2) Maximum rate of depolarization of the upstroke of the action potential at 3 uM. A digest of the protocol:
(§3)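 Purkinje fiber bundles from pentobarbital-anesthetized mongrel dogs, superfused at 37.5-38.0 °C with Tyrode's solution (95% O2-5% CO2, pH 7.3-7.4). Stimulation with 2.0 ms square pulses at 2× threshold. Fibers equilibrated at least 1 h before drug. Action potentials recorded at four to six sites, control vs drug, and averaged per fiber.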

In series [3] the test system is Canis familiaris. Nature of the series: Prodrug ventricular fibrillation threshold(VFT) in open-chest anesthetized dogs(Control = 8+/-1) at a dose of 2.5 mg/kg iv. The series is classed as functional, Canis lupus familiaris, Cardiac ventricle.
The species entered for series [4] is Canis familiaris. The series can be described thus: Effect on the transmembrane potential of dog Purkinje fibers paced at a basic cycle length of stimulation of 300 ms, repolarization time to -60 mV at 0.3 uM concentration. The series is classed as functional. Particulars: Canis lupus familiaris, Purkinje fiber. A digest of the protocol: as §1
For series [5], the species on record is Canis familiaris. Nature of the series: Effect on the transmembrane potential of dog Purkinje fibers paced at a basic cycle length of stimulation of 1000 ms, repolarization time to -60 mV at 0.3 uM concentration. It counts as functional. As to conditions: Canis lupus familiaris, Purkinje fiber. A digest of the protocol: as §1
For series [6], the species on record is Canis familiaris. Nature of the series: Effect on the transmembrane potential of dog Purkinje fibers paced at a basic cycle length of stimulation of 1000 ms, repolarization time to -60 mV at 3 uM. The series is classed as functional. As to conditions: Canis lupus familiaris, Purkinje fiber. In short, it runs like this: as §1
Series [7] can be described thus: as §2. In short, it runs like this:
as §3
The source holds these as a separate data set.

In series [8] the test system is Canis familiaris. Nature of the series: Effect on atrial effective refractory period, after intravenous administration in open-chest anesthetized dogs at dose of 1.0 mg/kg.
The species named for series [9] is Canis familiaris. Nature of the series: Effect on the transmembrane potential of dog Purkinje fibers paced at a basic cycle length of stimulation of 300 ms, repolarization time to -60 mV, at a concentration of 3 uM. The series is classed as functional. As to conditions: Canis lupus familiaris, Purkinje fiber. In short, it runs like this: as §1
The nature of series [10]: Maximum rate of depolarization of the upstroke of the action potential at 3 uM concentration. More on the design: unit not given beside the values. A digest of the protocol:
as §3

The species entered for series [11] is Canis familiaris. Nature of the series: Effect on the transmembrane potential of dog Purkinje fibers paced at a basic cycle length of stimulation of 1000 ms, repolarization time to -60 mV, at a concentration of 3 uM. The series is classed as functional. Particulars: Canis lupus familiaris, Purkinje fiber. A digest of the protocol:
as §1

The record followed here is ChEMBL document CHEMBL1125376, “Class III antiarrhythmic activity of novel substituted 4-[(methylsulfonyl)amino]benzamides and sulfonamides” (J Med Chem, 1992).

Several values for one entry are separate records, joined by “and”; a condition that tells them apart may be missing. Identical values can stand only once.

For `CN(CCN(C)S(=O)(=O)c1ccc(NS(C)(=O)=O)cc1)c1nc2ccccc2n1C.Cl`, the APD60 came out at 40 in the series filed under Canis familiaris [1], 24 in the series listed under Canis familiaris [4], 46 in the series listed under Canis familiaris [5] and 57 in the series filed under Canis familiaris [6]. Besides, the Vmax in series [2] is given as 11; in series [7], 13. The VFT with Canis familiaris [3] is 8 and 24.

In turn, `Cl.Cn1c(N2CCN(C(=O)c3ccc(NS(C)(=O)=O)cc3)CC2)nc2ccccc21` registered a Change in the series with Canis familiaris [8] of 33%. Also, the APD60 is 33 in the series listed under Canis familiaris [9], 75 in the series listed under Canis familiaris [11], 6 in the series listed under Canis familiaris [4] and 17 in the series filed under Canis familiaris [5]. In addition, the Vmax in series [10] is given as -3.
